From ChEMBL document CHEMBL1155274, “Synthesis of some novel pyrazolo[3,4-b]pyridine and pyrazolo[3,4-d]pyrimidine derivatives bearing 5,6-diphenyl-1,2,4-triazine moiety as potential antimicrobial agents” (Eur J Med Chem, 2009)
Converted amounts (≈) assume the structure as drawn.

Tests used:
[1] = tested on: Staphylococcus epidermidis; experiment: Antimicrobial activity against Staphylococcus epidermidis MTCCB 1824 at 100 ug/mL after 16 to 20 hrs by disk diffusion method; format: functional; conditions: read-out: IZ
How it was run: (§1)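 Nutrient agar disc diffusion against bacterial strains, compounds in DMSO at a single test concentration. DMSO blank; tetracycline as reference drug. Plates incubated 16–20 h at 37 °C, and the inhibition zone was measured.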

Staphylococcus aureus [2] = experiment: Antimicrobial activity against Staphylococcus aureus MTCCB 737 at 100 ug/mL after 16 to 20 hrs by disk diffusion method; format: functional; conditions: read-out: IZ; how it was run: as §1
Escherichia coli [3] = experiment: Antimicrobial activity against Escherichia coli MTCCB 1652 at 100 ug/mL after 16 to 20 hrs by disk diffusion method; format: functional; conditions: read-out: IZ; how it was run: as §1
Alternaria alternata [4] = experiment: Antimicrobial activity against Alternaria alternata at 100 ug/mL after 3 to 4 days by disk diffusion method; conditions: read-out: IZ
Aspergillus niger [5] = experiment: Antimicrobial activity against Aspergillus niger at 100 ug/mL after 3 to 4 days by disk diffusion method; conditions: read-out: IZ
Aspergillus fumigatus = experiment: Antimicrobial activity against Aspergillus fumigatus at 100 ug/mL after 3 to 4 days by disk diffusion method; conditions: read-out: IZ
Escherichia coli [6] = experiment: Antimicrobial activity against Escherichia coli MTCCB 1652 after 24 hrs by serial dilution method; format: functional; conditions: MTCCB 1652, 24 h
How it was run: (§2)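 Tube serial dilution in nutrient broth at compound levels of 6.25, 12.5, 25, 50 and 100. Each tube received standardized microbial suspension (10^7 cells/mL) and was incubated 24 h at 37 °C. MIC was the lowest concentration preventing growth, i.e. maintaining or reducing inoculum viability.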

Aspergillus niger [7] = experiment: Antimicrobial activity against Aspergillus niger after 24 hrs by serial dilution method; format: functional; how it was run: as §2
Staphylococcus aureus [8] = experiment: Antimicrobial activity against Staphylococcus aureus MTCCB 737 after 24 hrs by serial dilution method; format: functional; conditions: MTCCB 737, 24 h; how it was run: as §2
Artemia salina = experiment: Toxicity against Artemia salina assessed as number of the nauplii died after 24 hrs; format: organism-based; conditions: in vivo
How it was run: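 Artemia salina eggs were hatched in sea salt water (38 g/L) at 37 °C for 48 h with constant oxygen to give nauplii. Stocks were 10 mg per 2 mL DMSO, and five dilutions were run in triplicate with about 10 nauplii per vial. A DMSO-only vial served as control.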

Alternaria alternata [9] = experiment: Antimicrobial activity against Alternaria alternata after 24 hrs by serial dilution method; format: functional; how it was run: as §2

| Structure (SMILES) | zone of inhibition at 100 µg/mL [1] [mm] | zone of inhibition at 100 µg/mL (Staphylococcus aureus [2]) [mm] | zone of inhibition at 100 µg/mL (Escherichia coli [3]) [mm] | zone of inhibition at 100 µg/mL (Alternaria alternata [4]) [mm] | zone of inhibition at 100 µg/mL (Aspergillus niger [5]) [mm] | zone of inhibition at 100 µg/mL (Aspergillus fumigatus) [mm] | MIC (Escherichia coli [6]) [µg/mL] | MIC (Aspergillus niger [7]) [µg/mL] | MIC (Staphylococcus aureus [8]) [µg/mL] | LC50 (Artemia salina) [ppm] | MIC (Alternaria alternata [9]) [µg/mL] |
| --- | --- | --- | --- | --- | --- | --- | --- | --- | --- | --- | --- |
| CSc1nn(-c2nnc(-c3ccccc3)c(-c3ccccc3)n2)c2nc(C)c3c(=O)[nH]cnc3c12 | 17 | 17 | 10 | 12 | 10 | 11 | – | – | – | – | – |
| CSc1nn(-c2nnc(-c3ccccc3)c(-c3ccccc3)n2)c2nc(C)[nH]c(=O)c12 | 11 | 14 | 5 | 10 | 9 | 12 | – | – | – | – | – |
| CSc1nn(-c2nnc(-c3ccccc3)c(-c3ccccc3)n2)c2nc(-c3ccccc3)c3c(C)c(C#N)c(N)nc3c12 | 22 | 25 | 19 | 9 | 11 | 16 | 25 (≈ 43.3 µM) | > 100 | 50 (≈ 86.6 µM) | 0.58 | > 100 |
| O=C(O)c1cc(O)c(O)c(O)c1 [GALLIC ACID] | – | – | – | – | – | – | – | – | – | 4.53 | – |
| Cc1nc2c(c(=O)[nH]1)c1nnc(-c3ccccc3)n1n2-c1nnc(-c2ccccc2)c(-c2ccccc2)n1 | 27 | 27 | 26 | 8 | 12 | 17 | 25 (≈ 50.2 µM) | 50 (≈ 100 µM) | 50 (≈ 100 µM) | 3.54 | 50 (≈ 100 µM) |
| Nc1nc(=S)[nH]c2nn(-c3nnc(-c4ccccc4)c(-c4ccccc4)n3)c(N)c12 | 11 | 9 | 13 | 2 | 7 | 11 | – | – | – | – | – |
| S=c1nc2c3c(n(-c4nnc(-c5ccccc5)c(-c5ccccc5)n4)nc3[nH]1)N=C(c1ccccc1)N2 | 13 | 16 | 9 | 5 | 11 | 9 | – | – | – | – | – |
| CC(=O)c1c(-c2ccccc2)nc2c3c(nn2-c2nnc(-c4ccccc4)c(-c4ccccc4)n2)N(c2ccccc2)C(C)=Nc13 | 13 | 18 | 10 | 9 | 7 | 3 | – | – | – | – | – |
| CSC(Nc1c(C#N)c(SC)nn1-c1nnc(-c2ccccc2)c(-c2ccccc2)n1)=C(C#N)C#N | 21 | 17 | 11 | 8 | 6 | 9 | – | – | – | – | – |
